Screening results: PubChem BioAssay, several laboratories
PolyA inhibitor: yeast polyadenylation inhibition. S. cerevisiae SKY197-pL101 polyadenylation reporter, beta-gal luminescence; efflux-impaired pdr1/pdr3 knockout yeast; score 100 = 6 SD above DMSO. activity score, % at 12 µM. actives 0.02% (n = 300,000). AID 1875;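 active = lowest replicate activity score at least 50, where 100 means six control SD above control mean; inconclusive = lowest score under 50 but half or more replicates reach 50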;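 also: yeast exposed to compound for 9 h at 30 °C; higher score means more reporter readthrough which indicates perturbed polyadenylation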
Calb FLC: affects C. albicans growth with fluconazole. C. albicans CaCi-2 (fluconazole-resistant clinical isolate) + fluconazole, Alamar Blue growth, 48 h. growth inhibition, % (concentration not given with the values). actives 0.57% (n = 300,000);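 active = growth inhibition above about 58% in most replicates, limit read from the data, passing the limit was not always enough; inconclusive = exactly half the replicates above a set limit; inactive = most replicates below a set limit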;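 also: all wells also contain fluconazole at 8 µg/ml as a sub-toxic cotreatment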
NALP1 inh: blocks the NALP1 inflammasome reconstituted in yeast | S. cerevisiae NALP1/ASC/caspase-1 growth, X-gal OD620, 72 h | inhibition, % at 10 µM | AID 2071 | actives 0.61% (n = 280,000); in the data active = inhibition mostly above about 24%, no sharp cut-off; inactive = mostly below about 32%
NLRP3 yeast inh: NALP3 inhibition in yeast; Yeast reconstituted NLRP3/ASC/caspase-1, beta-gal luminescence, 24 h; actives 0.39% (n = 330,000); inhibition, % at 10 µM;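 active = inhibition of 50% or more; inactive = inhibition below 50%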
Lmaj promast: inhibitors of Leishmania major promastigote growth. Leishmania major promastigotes, resazurin fluorescence viability. inhibition, % at 10 µM. actives 9% (n = 200,000). AID 1063; in the data active = inhibition above about 50%;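 also: promastigotes grown with compound for 44 hours at 28 °C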
T cruzi inh: blocks replication of Trypanosoma cruzi; T. cruzi beta-gal in NIH3T3, luminescence, 90 h; inhibition, % (no concentration beside the values); actives 1.4% (n = 300,000); AID 1885;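 active = mean inhibition across valid replicates above about 55%, limit read from the data; inconclusive = mean below that limit but half or more replicates reach it; inactive = mean below it, under half of replicates reach it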;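 also: signal also drops with host cell toxicity which is not excluded here; higher percent means less beta-gal luminescence so fewer parasites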
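Test system: β-gal T. cruzi (Tulahuen C4) inside NIH/3T3 cells / Quantity: 5,000 cells/well / Measured by: luminescence from GalScreen with 0.05% NP40, read after 60 min / Medium: DMEM plus 2% FBS / Measure: parasite load inhibition, % / Reagent: Tulahuen C4 trypomastigotes, 5000/well / Schedule: co-culture of at least 90 h after 3 h attachment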
Numbers stand for hits; - = inactive; ? = inconclusive; . = no result shown. The entries come from a sample that favours hits as a whole.

SMILES	PolyA inhibitor	Calb FLC	NALP1 inh	NLRP3 yeast inh	Lmaj promast	T cruzi inh
O=S(=O)(NCCc1ccccc1)c1ccc(Cl)nc1	-	-	-	-	-	-
CN(C)Cc1c(O)ccc2ccccc12	-	-	-	-	.	-
Cc1cccc(C)c1NC(=O)Cn1c(=O)n(CCCC(=O)NCc2ccco2)c(=O)c2sccc21	-	-	-	-	-	-
CC1(C)CC(=O)C2=C(C1)OC1=C(C(=O)CC(C)(C)C1)C2c1cc([N+](=O)[O-])cc([N+](=O)[O-])c1O	-	91	-	-	-	-
CCOC(=O)c1cc(C(=O)c2cc(F)ccc2O)coc1=N	-	-	-	-	-	-
CSc1ccc(CN2CCN(C3CCCC3)C(CCO)C2)cc1 (stereo unspecified)	-	-	-	-	62.2	?
COCCCn1cc(C(=O)c2ccccc2OCC(=O)Nc2cccc(F)c2)cc(C#N)c1=O	-	-	-	-	-	-
COc1ccccc1-c1cc(C(=O)N/N=C/c2ccc(C)s2)c2ccccc2n1	-	-	-	-	83.2	-
COc1ccc(-c2oc3ncn(CCN4CCOCC4)c(=N)c3c2-c2ccc(OC)cc2)cc1	-	-	-	-	55	-
Cc1cccc(-n2c(C)cc(/C=C3\C(=N)N4N=C(CC(C)C)SC4=NC3=O)c2C)c1	-	-	-	-	58.6	-
CN(C)CCCN(Cc1ccccc1)C(=S)Nc1ccc(F)c(Cl)c1	-	-	33	-	-	-
S=c1[nH]c2cc(Cl)c3cccnc3c2o1	-	79	-	-	.	-
CC(C)CN(C(=O)c1ccc(S(=O)(=O)N2CCOCC2)cc1)C1CCS(=O)(=O)C1 (stereo unspecified)	-	-	.	-	.	-
O=C(NC(c1ccc(Cl)cc1)c1c(O)ccc2ccccc12)c1ccccc1 (stereo unspecified)	.	.	-	.	99.2	.
CN(C)C(=O)c1ccc(NC(=O)CSc2nnc(-c3cccs3)n2N)cc1	.	.	.	-	.	.
COc1cc(CC(=O)OCC(=O)Nc2cccc([N+](=O)[O-])c2)cc(OC)c1OC	-	-	-	-	-	-
CCOC(=O)C1CCCN(C2CC(=O)N(c3ccccc3)C2=O)C1 (stereo unspecified)	-	-	-	-	-	-
O=C1N(Cc2cccc(Cl)c2)C[C@@H]2C[C@@H](c3cccc4ncccc34)N3CCC[C@@]123	-	-	-	-	100.0	-
O=C(Nc1nc(-c2ccccn2)cs1)C1CC(=O)N(c2ccc3c(c2)OCCO3)C1 (stereo unspecified)	-	-	-	-	100.1	-
CCOC(=O)c1c(NC(=O)Cn2cnc([N+](=O)[O-])n2)sc2c1CCC(C)C2 (stereo unspecified)	-	-	-	-	98	57
CC(Sc1nnc(C2CC2)n1C)C(=O)Nc1ccc2c(c1)CCC2 (stereo unspecified)	.	.	.	-	.	.
Cc1c(Cl)cccc1NC(=S)NCc1ccccc1	-	-	.	-	72	-
CCCc1cc(=O)[nH]c(SCCCCN2C(=O)c3ccccc3C2=O)n1	-	-	-	-	-	-
CCCCC1CCC(/C(N)=N/O)CC1 (stereo unspecified)	-	-	-	-	-	-
COc1ccc(CNC(=O)CCS(=O)(=O)c2ccc3c(c2)NC(=O)CS3)cc1	-	-	-	-	.	-
SMILES	PolyA inhibitor	Calb FLC	NALP1 inh	NLRP3 yeast inh	Lmaj promast	T cruzi inh
C=CCNC(=O)NC(=O)COC(=O)/C=C/c1cccc([N+](=O)[O-])c1	-	-	-	-	-	-
CCOC(=O)C(CC)(CC)C(=O)/C=C/c1cccc(Br)c1	-	-	.	-	100	-
NCC(c1ccc(Cl)cc1Cl)c1c[nH]c2ccccc12 (stereo unspecified)	-	80.2	-	-	.	-
COc1ccc(OC)c(C2=NS(=O)(=O)N(C)C(C(=O)N3CCC4(CC3)OCCO4)=C2)c1	-	-	-	-	.	-
O=C(O)CC(NC(=O)C(c1ccccc1)c1ccccc1)c1cccc([N+](=O)[O-])c1 (stereo unspecified)	-	-	-	-	.	-
CSC(=NCCCN1CCOCC1)NS(=O)(=O)c1cccs1	-	-	32	-	-	-
CC1CCN(C(=O)c2ccc(S(=O)(=O)Cc3ccccc3F)c([N+](=O)[O-])c2)CC1	-	-	-	-	93	-
N#Cc1ccc(OCC(=O)NCCc2ccccn2)cc1	-	-	36	-	-	-
O=C(NCCc1ccccc1)C1CCN(Cc2ccccc2F)CC1	-	-	-	-	71	-
CCN(CC)CCC(C)OC(c1ccccc1)c1ccccc1 (stereo unspecified)	-	-	-	-	99.8	-
CCc1nnc(NC(=O)CSc2nnc(COc3ccccc3)n2-c2ccc(C)cc2)s1	-	-	-	-	-	-
COc1ccc(-n2ccnc2)cc1	-	-	-	-	-	-
CCCCN(CC)Cc1ccc(CNC(=O)Nc2ccc(Cl)cc2)o1	-	-	-	-	98	-
CC(C)(C)c1ccc(-n2ncc3c2CCCC3NC(=O)CCN2CCCO2)cc1 (stereo unspecified)	-	-	-	-	.	-
CCNC(=S)NCc1ccc2c(c1)OCO2	-	-	-	-	-	-
COc1cc(CN2CCNC(=O)C2CC(=O)NCc2csc(C(C)C)n2)cc(OC)c1 (stereo unspecified)	-	-	-	-	-	-
Cc1cc(C)c2cc(CN(CCN(C)C)C(=O)Nc3ccccc3Cl)c(=O)[nH]c2c1	-	-	28	-	58	-
Cc1cc(OCCCCn2ccnc2)cc(C)c1Cl	-	-	-	-	99	69
CCOC(=O)c1nn(-c2ccc(Cl)cc2C)ccc1=O	-	-	-	-	.	-
Cc1n[nH]c(C)c1CCCCOc1ccccc1[N+](=O)[O-]	-	-	-	-	.	-
O=C(CNS(=O)(=O)c1c(Cl)cccc1Cl)OCc1csc(-c2ccccc2)n1	-	-	-	-	57	-
COC(=O)c1cccc(S(=O)(=O)N2CCN(c3nc4ccccc4s3)CC2)c1	-	-	-	-	-	-
CC1CCCCC12NC(=O)N(CC(=O)Nc1ccccc1-c1ccccc1)C2=O (stereo unspecified)	-	-	37	-	-	-
COc1ccc(C(=O)Oc2cccc(/C=N/NC(N)=S)c2)cc1	-	-	-	-	-	-
Cc1cccc(NC(=O)C(c2cccc([N+](=O)[O-])c2)N2CCCCC2)c1 (stereo unspecified)	-	-	-	-	-	-
C/C(=N\Nc1ccc(F)cc1F)c1cccs1	-	-	-	-	-	-
CCCCN1CCc2c(c3ccccc3n2Cc2ccccc2)C1	-	-	-	-	.	-
